Bioassay records from PubChem BioAssay.
The list is a sample of the results.
PGC1a acetyl up = compounds raising PGC1a acetylation signal, primary screen, PGC1a modulator project, cell-based, U2OS, AlphaScreen, signal-increasing mode; overnight; activation, % at 15.6 µM; 350,000 tested, 0.21% active;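 active means every replicate reaching activation of at least 50%, whatever the mean replicate activation; inconclusive means replicates that disagree or another doubt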;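 further: hits raise the AlphaScreen acetylation signal above neutral controls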
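System: Flag-PGC1a/GCN5 U2OS cells | Quantity: 7000 cells/well | Times: Overnight compound treatment, 37 °C | Measured by: AlphaScreen proximity luminescence, anti-acetyl-lysine antibody | Dosing: One concentration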
Hep G6PC suppr = suppressors of forskolin-stimulated G6PC mRNA, dose response, PGC-1a acetylation activator project, cell-based, hepatocytes, RT-qPCR, cherry-picked samples. G6PC suppression (normalized activity, % of positive control; higher = more suppression), % at 26 µM. shares compounds with PGC1a acetyl up. primary mouse hepatocytes. 240 tested, under 10 active;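 active means dose curves showing G6PC suppression whose half-maximal dose is at most twice the top valid dose; inconclusive means flat curves with moderate negative activity, or unreliable fits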;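 further: G6PC expression relative to GAPDH housekeeping gene as delta delta Ct; 0% = median of neutral control wells and 100% = median of positive control wells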
PCK1 hep suppr = suppression of PCK1 mRNA in primary hepatocytes, dose response, PGC-1a acetylation activator project, cell-based, primary mouse hepatocytes, RT-qPCR, cherry-pick; PCK1 expression decrease, unspecified at 26 µM; 230 tested, under 10 active; AID 743465, 2014; forskolin-stimulated; shares compounds with PGC1a acetyl up;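 active means compounds lowering PCK1 expression whose fitted half-maximal concentration is at most twice the top tested dose; inconclusive means flat fit with moderate opposite-direction effect, or poor fit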;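 further: values are delta delta Ct of PCK1 relative to GAPDH; higher delta delta Ct means lower PCK1 expression so positive values indicate hits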
Hep PGC-1a down = suppression of PGC-1a mRNA in primary hepatocytes, dose response, PGC-1a acetylation activator project, cell-based, primary mouse hepatocytes, RT-qPCR, cherry-pick. 240 tested, under 10 active. shares compounds with PGC1a acetyl up. PGC-1a mRNA qPCR, forskolin; top dose 26 µM. max activity (PGC-1a expression decrease), %. AID 743467, 2014;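 active means compound lowering PGC-1a expression with fitted half-maximal concentration at most twice its top tested dose; inconclusive means flat curve with moderate opposite-direction effect, or poor fit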;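 further: 0% = neutral control wells median and 100% = positive control wells median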
Starred values were filed as active, the others as inactive; u = inconclusive; x = no result shown; [ ] = dose if it differs, or a comment.

SMILES	PGC1a acetyl up	Hep G6PC suppr	PCK1 hep suppr	Hep PGC-1a down
O=C(Nc1cccnc1)c1ccc(Br)s1	u	-8	27	47
O=C(NCC[C@@H]1CC[C@H](NS(=O)(=O)Cc2ccccc2)[C@H](CO)O1)C1CCC1	-61	x	x	x
CCOc1ccc(N(C)S(=O)(=O)c2cc(-c3cc(C)no3)ccc2OC)cc1	54*	23	61	57
O=C1CN(C(=O)COC(=O)/C=C/c2ccco2)c2ccccc2N1	-40	x	x	x
C[C@@H]1CN([C@H](C)CO)C(=O)c2c(c3ccccc3n2C)-c2ccccc2CO[C@@H]1CN(C)C(=O)Nc1ccc2c(c1)OCO2	u	9	78	u
COc1cccc(OC)c1NC(=O)C1CCCN1C(=O)NCc1ccccc1 (centres undefined)	-97	x	x	x
C[C@H](CO)N1C[C@H](C)[C@@H](CN(C)CC2CCOCC2)Oc2ncc(Br)cc2C1=O	-89	x	x	x
COc1ccc(C2c3[nH]c4ccccc4c3C[C@H]3C(=O)N(c4ccccc4C(=O)N4CCC[C@@H]4C(=O)O)C(=O)N23)cc1 (some centres undefined)	-44	x	x	x
Cc1ccc(-c2nnc(Nc3ccc4c(c3)OCO4)c3ccccc23)cc1S(=O)(=O)NCCO	94*	44	113	63
COc1ccc(S(=O)(=O)Nc2ccc3c(c2)C(=O)N([C@@H](C)CO)C[C@@H](C)[C@H](CN(C)S(=O)(=O)c2ccc(Cl)cc2)OCCCC[C@H](C)O3)cc1	-49	161	73	67
CCOC(=O)C1=C[C@@H](C(C)C)N(S(=O)(=O)c2ccc(C)cc2)[C@H]1c1ccc(C(F)(F)F)cc1	131*	-32	22	58
O=C(C(Cc1ccccc1)n1cccc1)N1CCN(c2ccccc2)CC1 (centres undefined)	u	-81	-4.9	29
CC(C)NC(=O)Nc1ccc2c(c1)C(=O)N([C@H](C)CO)C[C@@H](C)[C@H](CN(C)S(=O)(=O)c1ccccc1)OCCCC[C@@H](C)O2	-44	x	x	x
CCCCNC(=O)c1ccc(CS(=O)(=O)c2ccccc2OC)o1	-44	x	x	x
COC(=O)c1cc(S(=O)(=O)N2CCN(c3ccc(C(C)=O)cc3)CC2)c[nH]1	u	-40	-54	-28
COc1ccc(CCNC(=O)c2cc(-c3ccco3)on2)cc1OC	87*	-12	-7.1	u
Cc1ccc(S(=O)(=O)/N=C2\C=C(Nc3ccc(O)cc3)C(=O)c3ccccc32)cc1	-86	x	x	x
CCOC(=O)c1c(C)n(C)c2ccc(OCC(O)Cn3nc(C)c(Br)c3C)cc12 (centres undefined)	61*	x	x	x
COc1ccc2c(-c3ccccc3)cc(=O)[nH]c2c1	-42	x	x	x
C[C@@H]1CN([C@H](C)CO)C(=O)c2cc(C#CC3CC3)cnc2O[C@H]1CN(C)C(=O)Nc1ccc(F)cc1	-41	x	x	x
CCOC(=O)C1CCN(C2=NC(=O)/C(=C/c3ccc(O)cc3)S2)CC1	-41	x	x	x
CO[C@@H]1CN(C)C(=O)c2cc(NC(C)=O)ccc2OC[C@@H](C)N(Cc2ccccc2C(=O)O)C[C@@H]1C	-43	x	x	x
COc1ccccc1-c1ccc2c(c1)O[C@@H](CN(C)Cc1ccc3c(c1)OCO3)[C@@H](C)CN([C@@H](C)CO)S2(=O)=O	65*	553	110	54
Cc1ccc(C(=O)N2CCN(c3ccc(NC(=O)c4ccc(Br)o4)cc3)CC2)cc1	u	-37	-21	63
O=C(NC1CCCN(Cc2ccc(Cl)cc2)C1)c1ccccc1C(F)(F)F (centres undefined)	-47	x	x	x
SMILES	PGC1a acetyl up	Hep G6PC suppr	PCK1 hep suppr	Hep PGC-1a down
O=Nc1c(O)c2ccccc2c2ccccc12	-45	x	x	x
CC(C)c1ccccc1NC(=O)Cn1c(-c2ccccc2Cl)nc2ccccc21	-43	x	x	x
COc1ccc(S(=O)(=O)NNC(=O)c2csc(-n3nc(C)cc3C(F)(F)F)n2)cc1	-54	29	-10	122
CC(C)(C)c1ccc(OCC(=O)NNC(=O)Nc2ccccc2)cc1	-43	x	x	x
Cc1cccc(-n2c(CNC(=O)c3cccc([N+](=O)[O-])c3C)n[nH]c2=S)c1	-46	x	x	x
CC(=O)Nc1ccc(Nc2ncnc3c2cnn3-c2ccc(C)cc2C)cc1	131*	-73	x	130
C[C@@H]1CN([C@@H](C)CO)C(=O)c2c(c3ccccc3n2C)-c2ccccc2CO[C@@H]1CN(C)C(=O)Nc1ccccc1C(F)(F)F	74*	5	39	86
Cn1cccc1CC(=O)N/N=C/c1cc([N+](=O)[O-])ccc1Cl	-46	x	x	x
O=C(COc1ccc(Cl)cc1Cl)NCCCN1CCOCC1	-41	x	x	x
O=C(NCc1ccccc1)C1Cc2c(-c3ccc(Cl)cc3)ccnc2O1 (centres undefined)	69*	214	-2.3	63
CCOC(=O)c1ccccc1NS(=O)(=O)c1ccc(OCC)cc1	u	17	50	70
O=C(NCc1ccc(Cl)cc1)C1CCC(CNc2c(N3CCCC3)c(=O)c2=O)CC1 (centres undefined)	-43	7	43	44
CC(=O)c1ccc(OCC(=O)OCC(=O)Nc2sccc2C(N)=O)cc1	56*	9	17[8 µM]	58
